Series [1] relates to Calvarial osteoblast. Kind of series: Cytotoxicity in BALB/c mouse calvarial osteoblast cells at 0.001 to 1000 nM incubated for 48 hrs by MTT assay. Type of series: toxicity, cell-based, Calvaria. To be noted: 1 µM, dose 0.001-1000 nM. A digest of the protocol: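 Primary calvarial osteoblasts from 1–2 day old BALB/c pups (collagenase/dispase digests, α-MEM with 10% FBS) seeded at 2 × 10³ per well. MTT added for 4 h at 37 °C, formazan dissolved in DMSO, absorbance read at 570 nm.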
For orientation: Tetrazolium assays rely on reduction of a dye to a coloured formazan, in cell work by metabolically active cells.

Series [2] concerns Calvarial osteoblast. The experiment in a line: Induction of cell proliferation of BALB/c mouse calvarial osteoblast cells at 0.001 nM incubated for 48 hrs by MTT assay relative to control. The class given is functional, Calvaria. A digest of the protocol: (§1)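 Primary calvarial osteoblasts from 1–2-day-old neonatal BALB/c pups, released by dispase/collagenase digestion and grown in α-MEM with 10% FBS. Seeded at 2 × 10³ cells per well, treated after 24 h for 48 h in α-MEM with 5% FBS, 10 mM β-glycerophosphate and 50 μg mL⁻¹ ascorbic acid. MTT added for 4 h at 37 °C, formazan dissolved in DMSO, absorbance read at 570 nm versus untreated cells.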

The test system of series [3] is Calvarial osteoblast. Kind of series: Induction of osteogenesis in BALB/c mouse calvarial osteoblast cells using PNPP as substrate assessed as increase in ALP activity at 0.1 to 10 nM measured after 48 hrs by spectrophotometry. The class given is functional, cell-based. The settings on record: Calvaria, dose 0.1-10 nM. A digest of the protocol:
(§2)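 Neonatal BALB/c calvarial osteoblasts, 2 × 10³ cells per well, adhered 24 h, then exposed to compounds (1 pM to 1 μM range) in osteoblast differentiation medium for 48 h. Cells frozen overnight at −80 or −20 °C, thawed at 37 °C to expose ectoenzyme; p-nitrophenyl phosphate added and ALP activity read at 405 nm. Untreated cells as control.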

Series [4] in a line: Induction of osteogenesis in BALB/c mouse MSC cells assessed as increase in mineral nodule formation at 0.1 nM treated for 21 days with compound refreshment for every 48 hrs by Alizarin red S staining based analysis relative to control. The settings on record: time 21 day. The class given is functional. The method in brief: (§3)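 Bone marrow cells were flushed from the long bones of 6–8-week-old BALB/c mice and seeded at 2 × 10⁶ per well. Medium: 10% FBS, 100 nM dexamethasone, 50 μg mL⁻¹ ascorbic acid and 10 mM β-glycerophosphate. Compound and medium were renewed every 48 h for 21 days. Cells were fixed in 4% paraformaldehyde and stained with Alizarin red (pH 4.2). Stain was eluted with 10% cetylpyridinium chloride for 1 h and read at 595 nm versus control.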

In series [5] the test system is Calvarial osteoblast. Kind of series: Induction of cell proliferation of BALB/c mouse calvarial osteoblast cells at 0.1 nM incubated for 48 hrs by MTT assay relative to control. The class given is functional, Calvaria. A digest of the protocol:
as §1

The nature of series [6]: Induction of osteogenesis in BALB/c mouse MSC cells assessed as increase in mineral nodule formation at 0.001 nM treated for 21 days with compound refreshment for every 48 hrs by Alizarin red S staining based analysis relative to control. Type of series: functional. The settings on record: time 21 day. The method in brief:
as §3

Series [7] concerns Calvarial osteoblast. Kind of series: Induction of osteogenesis in BALB/c mouse calvarial osteoblast cells using PNPP as substrate assessed as increase in ALP activity at 0.001 to 10 nM measured after 48 hrs by spectrophotometry. The settings on record: Calvaria, dose 0.001-10 nM. The class given is functional, cell-based. The method in brief: as §2

Calls of active or inactive are those of the source. No cut-off for these calls is given here.

As to `CCCCCC(=O)Nc1nc(-c2ccc(Cl)cc2)c(Cl)c(-c2cc(OC)c(OC)cc2OC)n1`, the Activity result in the series on Calvarial osteoblast [1] is listed as “Non-Toxic”; with Calvarial osteoblast [2], ~18%; in series [4], ~27%. The outcome in the series with Calvarial osteoblast [3] was Active.
`COc1cc(OC)c(-c2nc(N)nc(-c3ccc(Cl)cc3)c2Cl)cc1OC`: the Activity result with Calvarial osteoblast [1] was “Non-Toxic”; in the series on Calvarial osteoblast [5], ~29%; in series [4], ~26%. Further, the result in the series on Calvarial osteoblast [3] was Active.
`CCCCCC(=O)Nc1nc(-c2ccc(Br)cc2)cc(-c2cc(OC)c(OC)cc2OC)n1`: the Activity entry in the series on Calvarial osteoblast [1] is reported as “Non-Toxic”; in series [6], ~24%; with Calvarial osteoblast [2] it was ~22%; in the series on Calvarial osteoblast [5], ~25%; in series [4], ~25%. For the same compound, the outcome with Calvarial osteoblast [7] was Active.

The record behind these values is ChEMBL document CHEMBL5376022, “Design, synthesis and biological evaluation of novel pyrimidine derivatives as bone anabolic agents promoting osteogenesis via the BMP2/SMAD1 signaling pathway” (RSC Med Chem, 2024).
